Source: ChEMBL document CHEMBL4689842, “EUbOPEN Chemogenomics Library wave 1” (2021)
Values joined by “and” are separate entries in the source; they are usually repeats but may differ in a detail not shown here. Identical values can stand only once.

Tested on: HEK-293T
Experiment: Multiplex assay against HEK293T;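 as to Population Tubulin-Different-Phenotype (%): share of the cells with healthy nuclei that show this phenotype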
Type: toxicity, cell-based
Conditions: human
Procedure, shortened: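 Tubulin, mitochondrial-mass and membrane-permeability phenotypes are per cents of healthy-nucleus cells. Cells were gated by CellPathfinder machine learning into Hoechst high-intensity objects or normal cells, normal cells into healthy, pyknosed or fragmented nuclei, and pyknosed cells into mitotic or apoptotic. Before that, live cells stained at seeding with Hoechst33342, BioTracker Green Microtubule Cytoskeleton Dye, MitoTracker Red and Annexin V Alexa Fluor 680 were imaged on a CQ1 microscope at 37°C and 5% CO2 after compound addition.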

[1] = 12 h, 1 µM, compound concentration 1 uM, replicate 1
[2] = 12 h, 1 µM, compound concentration 1 uM, replicate 2
[3] = 12 h, 10 µM, compound concentration 10 uM, replicate 1
[4] = 12 h, 10 µM, compound concentration 10 uM, replicate 2
[5] = 24 h, 1 µM, compound concentration 1 uM, replicate 1
[6] = 24 h, 1 µM, compound concentration 1 uM, replicate 2
[7] = 24 h, 10 µM, compound concentration 10 uM, replicate 1
[8] = 24 h, 10 µM, compound concentration 10 uM, replicate 2
[9] = 48 h, 1 µM, compound concentration 1 uM, replicate 1
[10] = 48 h, 1 µM, compound concentration 1 uM, replicate 2
[11] = 48 h, 10 µM, compound concentration 10 uM, replicate 1
[12] = 48 h, 10 µM, compound concentration 10 uM, replicate 2

Compound: CS(=O)(=O)N1CCCC(NC(=O)[C@H](CCC2CCCCC2)NC(=O)c2ccc(CNC(=O)c3cnc4ccccn34)cc2)C1 (some centres undefined) [SR-302]
- Population Apoptotic (%) [1]: 40% [middle of 4 runs]
- Population Fragmented Nuclei (%) [1]: 13% [middle of 4 runs]
- Population Hoechst High Intensity Objects (%) [1]: 14% [middle of 4 runs]
- Population Membrane Permeable-Phenotype (%) [1]: 3% and 2%
- Population Mitotic Cells (%) [1]: 65% [middle of 4 runs]
- Population Normal (%) [1]: 86% and 85% and 81%
- Total Cell Count [1]: 519 [middle of 4 runs]
- Population Apoptotic (%) [2]: 17% [middle of 4 runs]
- Population Fragmented Nuclei (%) [2]: 8% and 5%
- Population Healthy Nuclei (%) [2]: 48% [middle of 4 runs]
- Population Hoechst High Intensity Objects (%) [2]: 6% and 3% and 2%
- Population Mitotic Cells (%) [2]: 88% [middle of 4 runs]
- Population Normal (%) [2]: 93% and 96% and 97%
- Population Apoptotic (%) [3]: 65% [middle of 4 runs]
- Population Fragmented Nuclei (%) [3]: 13% and 12% and 16%
- Population Hoechst High Intensity Objects (%) [3]: 16% [middle of 4 runs]
- Population Membrane Permeable-Phenotype (%) [3]: 7% and 4% and 3%
- Population Mitotic Cells (%) [3]: 35% [middle of 4 runs]
- Population Normal (%) [3]: 85% and 83% and 77% and 86%
- Total Cell Count [3]: 331 [middle of 4 runs]
- Population Healthy Nuclei (%) [4]: 30% and 36% and 87%
- Population Membrane Permeable-Phenotype (%) [4]: 12% and 8%
- Population Mitotic Cells (%) [4]: 52% [middle of 4 runs]
- Population Normal (%) [4]: 95% and 90% and 94% and 97%
- Population Tubulin-Different-Phenotype (%) [4]: 93% [middle of 4 runs]
- Population Apoptotic (%) [5]: 52% [middle of 4 runs]
- Population Fragmented Nuclei (%) [5]: 13% [middle of 4 runs]
- Population Hoechst High Intensity Objects (%) [5]: 15% and 14% and 24%
- Population Membrane Permeable-Phenotype (%) [5]: 4% and 3% and 2%
- Population Mitotic Cells (%) [5]: 64% [middle of 4 runs]
- Population Normal (%) [5]: 84% and 85% and 75%
- Population Healthy Nuclei (%) [6]: 65% [middle of 4 runs]
- Population Membrane Permeable-Phenotype (%) [6]: 11% and 7% and 5%
- Population Mitotic Cells (%) [6]: 76% and 75% and 93%
- Population Normal (%) [6]: 95% and 97% and 96% and 98%
- Population Apoptotic (%) [7]: 63% and 66% and 26%
- Population Fragmented Nuclei (%) [7]: 18% [middle of 4 runs]
- Population Hoechst High Intensity Objects (%) [7]: 17% [middle of 4 runs]
- Population Mitotic Cells (%) [7]: 36% and 33% and 73%
- Population Normal (%) [7]: 82% and 84% and 81% and 89%
- Total Cell Count [7]: 335 [middle of 4 runs]
- Population Fragmented Nuclei (%) [8]: 3% and 6%
- Population Healthy Nuclei (%) [8]: 44% and 77% and 50%
- Population Membrane Permeable-Phenotype (%) [8]: 13% and 6% and 5%
- Population Mitotic Cells (%) [8]: 94% and 46% and 37%
- Population Normal (%) [8]: 98% and 97% and 91% and 95%
- Population Tubulin-Different-Phenotype (%) [8]: 56% and 88% and 94%
- Population Apoptotic (%) [9]: 46% and 31% and 58%
- Population Fragmented Nuclei (%) [9]: 25% and 16% and 23%
- Population Healthy Nuclei (%) [9]: 24% and 43% and 23%
- Population Hoechst High Intensity Objects (%) [9]: 11% and 24%
- Population Membrane Permeable-Phenotype (%) [9]: 1% and 0%
- Population Mitochondria Different-Phenotype (%) [9]: 42% and 44% and 58%
- Population Mitotic Cells (%) [9]: 53% and 68% and 41%
- Population Normal (%) [9]: 88% and 76%
- Population Pyknosed Nuclei (%) [9]: 49% and 40% and 53%
- Population Tubulin-Different-Phenotype (%) [9]: 18% and 29% and 41%
- Total Cell Count [9]: 293 and 638 and 325
- Population Apoptotic (%) [10]: 30% and 16% and 25%
- Population Fragmented Nuclei (%) [10]: 5% and 6% and 7%
- Population Healthy Nuclei (%) [10]: 81% and 84% and 82%
- Population Hoechst High Intensity Objects (%) [10]: 5% and 4%
- Population Membrane Permeable-Phenotype (%) [10]: 3%
- Population Mitochondria Different-Phenotype (%) [10]: 9% and 8% and 10%
- Population Mitotic Cells (%) [10]: 69% and 83% and 74%
- Population Normal (%) [10]: 94% and 95%
- Population Pyknosed Nuclei (%) [10]: 12% and 9% and 10%
- Population Tubulin-Different-Phenotype (%) [10]: 16% and 27%
- Total Cell Count [10]: 344 and 689 and 583
- Population Apoptotic (%) [11]: 64% and 65% and 62%
- Population Fragmented Nuclei (%) [11]: 23% and 21% and 33%
- Population Healthy Nuclei (%) [11]: 18% and 20% and 19%
- Population Hoechst High Intensity Objects (%) [11]: 22% and 18%
- Population Membrane Permeable-Phenotype (%) [11]: 3% and 0%
- Population Mitochondria Different-Phenotype (%) [11]: 90% and 100% and 97%
- Population Mitotic Cells (%) [11]: 35% and 34% and 37%
- Population Normal (%) [11]: 77% and 81%
- Population Pyknosed Nuclei (%) [11]: 58% and 57% and 47%
- Population Tubulin-Different-Phenotype (%) [11]: 96% and 95%
- Total Cell Count [11]: 360 and 347 and 256
- Population Apoptotic (%) [12]: 61% and 73% and 52%
- Population Fragmented Nuclei (%) [12]: 4% and 5% and 8%
- Population Healthy Nuclei (%) [12]: 69% and 75% and 71%
- Population Membrane Permeable-Phenotype (%) [12]: 1%
- Population Mitochondria Different-Phenotype (%) [12]: 89% and 83%
- Population Mitotic Cells (%) [12]: 38% and 26% and 47%
- Population Normal (%) [12]: 97% and 95% and 92%
- Population Pyknosed Nuclei (%) [12]: 26% and 19%
- Total Cell Count [12]: 310 and 372 and 210
